According to PMC4617824 (Cancer research, 2014):

Tests used:
[1] = test system: phosphorylation of Cables1 at T44 and T150; test: A549 xenograft tumors: Cables1 phosphorylation; format: in vivo, lung cancer A549 xenograft mouse model; details: Figure S1
[2] = test system: Akt phosphorylation at T473 (Akt pT473); test: A549 xenograft tumors: Akt phosphorylation; format: in vivo, lung cancer A549 xenograft mouse model; details: compared with vehicle, Figure S1
[3] = test system: phosphorylated levels of GST-Cables1 (endogenous Akt); format: cell-based; details: for block of IGF-1-induced enhancement of GST-Cables1 phosphorylation: 10 μM inhibitor 1 h, then 100 ng/ml IGF 15 min, serum-starved cells
14-3-3ν = 14-3-3ν (UniProt Q04917); test: TR-FRET titration; details: reference: unphosphorylated T44 peptide; sites T44
Sequence of UniProt Q04917 (Q04917 whole entry, looked up): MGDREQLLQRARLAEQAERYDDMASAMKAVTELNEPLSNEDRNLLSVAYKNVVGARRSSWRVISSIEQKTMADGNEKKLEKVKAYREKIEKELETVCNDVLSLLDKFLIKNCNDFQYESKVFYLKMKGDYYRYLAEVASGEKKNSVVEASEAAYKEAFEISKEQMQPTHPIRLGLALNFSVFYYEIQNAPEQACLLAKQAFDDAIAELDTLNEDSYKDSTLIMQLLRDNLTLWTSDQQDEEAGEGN

[4] = test system: Cables1 binding to 14-3-3 (GST-Cables1 / His-14-3-3γ); details: COS7 lysates expressing GST-Cables1 and His-14-3-3γ, 0.5 h, room temperature
In short: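 COS7 cells co-expressing His-14-3-3γ and GST-Cables1 were lysed. Lysates were incubated 0.5 h at room temperature with calf intestinal phosphatase, with phosphatase inhibitors (5 mM Na4P2O7, 5 mM NaF, 5 mM Na3VO4), or untreated. His-14-3-3γ complexes were captured on nickel-charged resin (2 h, 4°C), washed, and eluted by boiling in SDS sample buffer. GST-Cables1 was detected by Western blot.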

Question: For `CC(C)n1nc(-c2ccc3oc(N)nc3c2)c2c(N)ncnc21` [INK128], which “phosphorylation of Cables1 at T44 in tumors” value ([1]; pT44, compared with vehicle) is on record?
Answer: decreased

Question: What about the “phosphorylation of Cables1 at T150 in tumors” value ([1]; pT150, compared with vehicle) of the same molecule?
Answer: decreased

Question: What about the “Akt pT473 level in tumors” value [2] of the same molecule?
Answer: reduced

Question: For IGF-1: IGF-1, Sigma-Aldrich, which “phosphorylated levels of GST-Cables1” value ([3]; 100 ng/ml IGF, 15 min, cells serum-starved 24 h, GST pull-down, Western blot) is on record?
Answer: markedly enhanced

Question: How did the “block of IGF-1-induced enhancement of GST-Cables1 phosphorylation” value [3] turn out when `O.O=C(O)C(F)(F)F.O=c1[nH]c2ccccc2n1C1CCN(Cc2ccc(-c3nc4cc5[nH]cnc5cc4nc3-c3ccccc3)cc2)CC1` [AKT1/2 inhibitor] was run?
Answer: totally blocked

Question: How did the “binding against the reference” value (14-3-3ν) turn out when “Cables1 (from UniProt Q8TDN4-2) pT44 peptide” was run?
Answer: stronger

Question: With `O=c1cc(N2CCOCC2)oc2c(-c3ccccc3)cccc12` [LY294002] as the molecule, how does the “block of IGF-1-induced enhancement of GST-Cables1 phosphorylation” value [3] read?
Answer: totally blocked

B1: CIP: calf intestinal phosphatase (protein, UniProt P19111 20-506, looked up)
Intestinal-type alkaline …: LVPVEEEDPAFWNRQAAQALDVAKKLQPIQTAAKNVILFLGDGMGVPTVTATRILKGQMNGKLGPETPLAMDQFPYVALSKTYNVDRQVPDSAGTATAYLCGVKGNYRTIGVSAAARYNQCKTTRGNEVTSVMNRAKKAGKSVGVVTTTRVQHASPAGAYAHTVNRNWYSDADLPADAQMNGCQDIAAQLVNNMDIDVILGGGRKYMFPVGTPDPEYPDDASVNGVRKRKQNLVQAWQAKHQGAQYVWNRTALLQAADDSSVTHLMGLFEPADMKYNVQQDHTKDPTLQEMTEVALRVVSRNPRGFYLFVEGGRIDHGHHDDKAYMALTEAGMFDNAIAKANELTSELDTLILVTADHSHVFSFGGYTLRGTSIFGLAPSKALDSKSYTSILYGNGPGYALGGGSRPDVNDSTSEDPSYQQQAAVPQASETHGGEDVAVFARGPQAHLVHGVEEETFVAHIMAFAGCVEPYTDCNLPAPTTATSIPD
Question: B1 was tested. Which “Cables1 binding to 14-3-3 after CIP treatment” value [4] did it give?
Answer: reduced
